Measured values gathered from unrelated publications.
Each line is one published result; the experiments were not run side by side.
Effect on: cell growth or viability

Structure (SMILES) | cell line | test | setting | quantity | value
N.N.[Cl][Pt][Cl] | MDA-MB-231 | MTT | 72 h | GI50 | 4180 nM
[Cl-].[Cl-].[Co+2] | BEL-7404 | MTT | 48 h | IC50 | > 150000 nM
COc1ccc(C(=O)c2c[nH]c3ncc(-c4ccc(N5CCNCC5)nc4)cc23)cc1 | MRC5 | MTT | 10 µM, 48 h | viability | 99.2%
CCN1C(=O)SCC1C1(OC)CC2CC(CCC(C)C=CC=CCCC(C)=CC(=O)O2)O1 (stereo not drawn) | MDA-MB-231 | MTT | 72 h | IC50 | > 50000 nM
N.N.[Cl][Pt][Cl] | A-375 | SRB |  | EC50 | 1200 nM
O=C(c1ccc(F)cc1)c1c[nH]c2ncc(-c3ccc(N4CCOCC4)nc3)cc12 | MRC5 | MTT | 10 µM, 48 h | viability | 68.1%
COc1c2c(cc3c1OCO3)[C@]13C=C[C@H](OC)C[C@@H]1[N@](C2)C[C@H]3OC(=O)c1ccco1 | MRC5 | WST-1 |  | IC50 | > 10000 nM
O=C(O)CCn1cc(C(=O)c2ccc(F)cc2)c2cc(-c3ccc(N4CCNCC4)nc3)cnc21 | MRC5 | MTT | 10 µM, 48 h | viability | 77.7%
C/C1=C/C(=O)O[C@@H]2C[C@@H](CC[C@H](C)/C=C\C=C\CC1)O[C@@](O)([C@@H]1CSC(=O)N1Cc1ccccc1)C2 | MDA-MB-231 | MTT | 72 h | IC50 | 2720 nM
COc1cccc2c1C(=O)c1c(O)c3c(c(O)c1C2=O)C[C@@](O)(C(=O)CO)C[C@@H]3O[C@H]1C[C@H](N)[C@H](O)[C@H](C)O1 | LLC-PK11 |  | 48 h | IC50 | 0.9 µg/mL
O=C(c1ccc(F)cc1)c1c[nH]c2ncc(-c3ccnc(N4CCOCC4)c3)cc12 | MRC5 | MTT | 10 µM, 48 h | viability | 89.4%
C/C1=C/C(=O)O[C@@H]2C[C@@H](CC[C@H](C)/C=C\C=C\CC1)O[C@@](OCCc1ccccc1)([C@@H]1CSC(=O)N1)C2 | MDA-MB-231 | MTT | 72 h | IC50 | 2710 nM
